One data set is described as follows: in vitro. The conditions noted are these: human, Caco-2.
Data set [1] relates to P. falciparum strain D6 (CDC/Sierra Leone). Nature of the data set: Malaria SYBR Green I-based fluorescence assay, strain D6. In kind it is cell-based. The note with it: Plasmodium falciparum, D6, 72 h, read-out: SYBR Green D6 IC50. The procedure, abridged:
(§1)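 Late-ring or early-trophozoite parasites at 0.3% starting parasitemia and 2% hematocrit were added to plates predosed with quadruplicate 12-point two-fold dilutions in DMSO (final […]), with mefloquine as reference. Plates were incubated 72 h at 37°C under 5% CO2/5% O2/90% N2, lysed with Tris/EDTA/Triton X/saponin buffer with SYBR Green I (final 10x), kept dark 24 h at RT, and read as RFU. A chloroquine batch control at 2000 ng/ml validated each run.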

The next data set concerns the target T1, TgENR (Toxoplasma gondii, UniProt Q6UCJ9).
T1 sequence (Q6UCJ9 28-417): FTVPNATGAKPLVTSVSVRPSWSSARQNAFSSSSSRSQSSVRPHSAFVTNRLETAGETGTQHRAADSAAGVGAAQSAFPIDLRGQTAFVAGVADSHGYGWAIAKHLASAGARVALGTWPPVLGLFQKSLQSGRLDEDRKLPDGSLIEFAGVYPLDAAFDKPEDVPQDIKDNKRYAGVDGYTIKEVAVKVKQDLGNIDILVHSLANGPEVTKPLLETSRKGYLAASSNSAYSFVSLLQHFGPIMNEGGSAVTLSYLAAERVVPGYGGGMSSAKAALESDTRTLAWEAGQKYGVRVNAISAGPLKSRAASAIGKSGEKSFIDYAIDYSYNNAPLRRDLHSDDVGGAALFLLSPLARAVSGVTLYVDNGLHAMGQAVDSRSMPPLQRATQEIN
Description: TgENR enzyme assay. Format: biochemical. The note with it: for inhibition at 1 µM: read-out: Cpd. conc. [1 μM]/% Inh.: percentage of inhibition of TgENR; for Activity in the enzyme-based assay: purified TgENR.

In the next data set the test system is T. gondii tachyzoites. Description: Parasite tissue culture assay: inhibition of T. gondii tachyzoites in HFF. The note with it: for MIC50 / IC50: Toxoplasma gondii; for Activity in the parasite-based assay: T. gondii tachyzoites. In kind it is cell-based, Toxoplasma gondii.
For data set [2], the system named is Human Foreskin Fibroblasts (HFF). Nature of the data set: Toxicity for host cells. The conditions noted are these: for Parasite tissue culture assay HFF (HFF toxicity): human foreskin fibroblasts, highest concentration tested 10 μM.
Data set [3] has as its system P. falciparum strain TM91C235 (WRAIR, Thailand, chloroquine resistant). Nature of the data set: Malaria SYBR Green I-based fluorescence assay, strain TM91C235. In kind it is cell-based. The conditions noted are these: Plasmodium falciparum, 72 h, read-out: SYBR Green C235 IC50. The procedure, abridged:
as §1

In the next data set the test system is T. gondii. Nature of the data set: T. gondii mouse infection model. Format: in vivo. The note with it: mice; for Effect on parasite burden compared to triclosan (Xenogen camera images): 10mg/ml; for Effect on parasite growth in vivo: 50mg/kg (results not shown).
The subject of the next data set is Caco-2. Nature of the data set: Experimental Caco-2 permeability. The note with it: experimental, Contract Research Organization. For orientation: Caco-2 cells form a polarised layer with tight junctions and transporters.
Data set [4] can be described thus: Intrinsic clearance in human liver microsomes. Format: in vitro ADME.
Data set [5] can be described thus: Intrinsic clearance in human cryopreserved hepatocytes. Format: in vitro ADME. The note with it: human.
For data set [6], the system named is human cryopreserved hepatocytes. The description is as above. In kind it is in vitro ADME.
The nature of data set [7]: Experimental Caco-2 permeability. The conditions noted are these: human, Caco-2.
Another data set in a line: Toxicity in mice. Format: in vivo.
Setting [8] is: 72 h, read-out: Parasite tissue culture assay MIC50.
Setting [9] is: 75 mg/kg, day 5 after infection, 75 mg/kg.

Experimental findings from article PMC3755765 (ChemMedChem, 2013) are described below.

Each structure is given as a SMILES string. Converted amounts (≈) assume the structure as drawn. “And” between values parts separate entries of the source, which are not always exact repeats. Equal entries are not always repeated. “Also recorded” adds a separate entry of the source. Where two headings read alike, the source gives them in different places.

Usually Papp stands for the rate of passage across a membrane or cell layer, normalised by area and donor concentration. A high value points to ready permeation. `CC(C)NCC(O)COc1cccc2ccccc12` (stereo not shown) [propranolol] displayed a Papp in “in vitro” of 51.1 ×10⁻⁶ cm/s.

Usually MIC50 stands for an inhibitory concentration at the 50% level, which refers to growth in some studies and to a panel of isolates in others. As to `Oc1cc(CNc2ccccc2)ccc1Oc1ccc(Cl)cc1Cl` [Compound 39a, 2-(2,4-Dichlorophenoxy)-5-[(phenylamino)methyl]phenol], the IC50 in data set [1] is 4.56 µM and 1.64 µg/mL; against TgENR it was 130 nM; in data set [3], above 2 µg/mL. The inhibition at 1 µM on TgENR was determined as 96%. Further, the MIC50 in the data set on T. gondii tachyzoites (setting [8]) stood at 10 µM (≈ 3.6 µg/mL). For the same compound, in [2], the “Parasite tissue culture assay HFF (HFF toxicity)” value (shortened to “Parasite tissue culture assay HFF”) is above 10 µM.

For `Oc1cc(Cl)ccc1Oc1ccc(Cl)cc1Cl` [Triclosan, triclosan, reference compound], the inhibition at 1 µM on TgENR was determined as 97%. Besides, in the data set on T. gondii tachyzoites (setting [8]), the IC50 stood at 250 nM and the MIC50 was 3 µM (≈ 0.869 µg/mL). Besides, in [2], the “Parasite tissue culture assay HFF” value is above 10 µM. In addition, in the data set with T. gondii (10 mg/kg), the “Effect on parasite burden in vivo” value is “effective; also recorded: demonstrated efficacy”.

For `CCC(=O)c1ccc(Oc2ccc(Cl)cc2Cl)c(O)c1` [Compound 43a, 1-[4-(2,4-Dichlorophenoxy)-3-hydroxyphenyl]propan-1-one], the IC50 in data set [1] is 2.75 µM and 0.857 µg/mL; with T. gondii tachyzoites (setting [8]) it was above 10000 nM; in [3] it was above 2 µg/mL. For the same compound, the “Activity in the enzyme-based assay” value at TgENR is listed as “only weak activity; also recorded: only weak inhibition”. Further, the inhibition at 1 µM on TgENR came to 85%. Besides, the “Activity in the parasite-based assay” value in the data set on T. gondii tachyzoites is “ineffective”. The “Parasite tissue culture assay HFF” value in data set [2] was above 10 µM.

As for `O=C(Nc1ccccc1)c1ccc(Oc2ccc(Cl)cc2Cl)c(O)c1` [Compound 30a, 4-(2,4-Dichlorophenoxy)-3-hydroxy-N-phenylbenzamide], the IC50 in data set [1] and in data set [3] was above 2 µg/mL throughout. Moreover, the inhibition at 1 µM on TgENR stood at 7%. Further, the MIC50 in the data set on T. gondii tachyzoites (setting [8]) is above 10 µM. In data set [2], the “Parasite tissue culture assay HFF” value was above 10 µM.

For `O=C(c1ccc(Oc2ccc(Cl)cc2Cl)c(O)c1)N1CCOCC1` [Compound 30c, [4-(2,4-Dichlorophenoxy)-3-hydroxyphenyl](morpholin-4-yl)methanone], the IC50 in data set [1] and in [3] was above 2 µg/mL each time. Besides, the inhibition at 1 µM on TgENR worked out at 43%. Besides, in the data set with T. gondii tachyzoites (setting [8]), the MIC50 was above 10 µM. In addition, the “Parasite tissue culture assay HFF” value in data set [2] was above 10 µM.

The compound `COc1cc2c(c(OC)c1OC)-c1ccc(OC)c(=O)cc1[C@@H](NC(C)=O)CC2` [colchicines, reference compound] gave a Caco-2 permeability with Caco-2 of 0.1 ×10⁻⁶ cm/s.

Broadly, the half-life is the time in which the quantity being followed falls by half. Lower therefore signals fast loss. `Oc1cc(Cl)ccc1Oc1ccc(Cn2ccnn2)cc1Cl` [Compound 16c, 5-Chloro-2-[2-chloro-4-[(1H-1,2,3-triazol-1-yl)methyl]phenoxy]phenol] yielded a half-life in data set [4] above 60 min. Further, the inhibition at 1 µM at TgENR was found to be 91%. In the data set on T. gondii tachyzoites (setting [8]), the MIC50 was 0.25 µM (≈ 0.084 µg/mL). For the same compound, the IC50 in the data set with T. gondii tachyzoites (read-out: IC50 (MIC50) against Toxoplasma gondii tachyzoites) came out at 250 nM. For the same compound, in data set [2], the “Toxicity to the host cells” value is “without apparent toxicity to the host cells” and the “Parasite tissue culture assay HFF” value was above 10 µM. Moreover, the half-life in data set [5] is 29 min. Further, in data set [6] (after 60 min), the Compound left unmetabolized was found to be 20%. Further, the Compound remained intact in data set [6] (after 120 min) came out at 5%. This compound also returned a Papp in data set [7] of 26.3 ×10⁻⁶ cm/s. For the same compound, the “Effect on parasite burden in vivo” value in the data set with T. gondii (10 mg/kg) is reported as “neither of those analogs reduced the parasite burden; also recorded: no effect”. In addition, in the data set with T. gondii, the “Effect on parasite burden compared to triclosan (Xenogen camera images)” value is “reduced effect” and the “Effect on parasite growth in vivo” value was “not evident”. Moreover, the “Effect on parasite burden in vivo” value in the data set on T. gondii (setting [9]) is on record as “protected the mice by decreasing parasite burden; also recorded: effective in reducing parasite burden”. Further, in the data set “Toxicity in mice”, the “Toxicity in mice relative to triclosan (fold less toxic)” value came to 10 fold.

As to `Oc1cc(Cn2ccnn2)ccc1Oc1ccc(Cl)cc1Cl` [Compound 9c, 2-(2,4-Dichlorophenoxy)-5-(1H-1,2,3-triazol-1-ylmethyl)phenol], the IC50 in data set [1] was 4.71 µM and 1.58 µg/mL; at TgENR, 130 nM; in data set [3], above 2 µg/mL. Further, the inhibition at 1 µM at TgENR is 93%. The MIC50 in the data set with T. gondii tachyzoites (setting [8]) is 10 µM (≈ 3.36 µg/mL). In addition, the “Parasite tissue culture assay HFF” value in data set [2] is above 10 µM.

Turning to `CCCCCCNC(=O)c1ccc(Oc2ccc(Cl)cc2Cl)c(O)c1` [Compound 30d, 4-(2,4-Dichlorophenoxy)-N-hexyl-3-hydroxybenzamide], the IC50 in data set [1] and in data set [3] was above 2 µg/mL each time. In addition, the inhibition at 1 µM at TgENR is 30%. Moreover, the MIC50 in the data set on T. gondii tachyzoites (setting [8]) is above 10 µM. The “Parasite tissue culture assay HFF” value in data set [2] is above 10 µM.

As to `Oc1cc(CNC2CCCCC2)ccc1Oc1ccc(Cl)cc1Cl` [Compound 39b, 5-[(Cyclohexylamino)methyl]-2-(2,4-dichlorophenoxy)phenol], in data set [1], the IC50 is 30 nM and 0.0119 µg/mL. On TgENR, the “Activity in the enzyme-based assay” value was “completely inactive” and the inhibition at 1 µM is 34%. Moreover, in the data set on T. gondii tachyzoites, the “Activity in the parasite-based assay” value is listed as “activity comparable to or better than that of triclosan”. For the same compound, in the data set with T. gondii tachyzoites (setting [8]), the MIC50 stood at 4 µM (≈ 1.47 µg/mL). For the same compound, the “Parasite tissue culture assay HFF” value in [2] is above 10 µM. The IC50 in data set [3] was 80 nM and 0.0276 µg/mL.

Turning to `Cc1cc(CC(=O)NCc2ccc(Oc3ccc(Cl)cc3O)c(Cl)c2)on1` [Compound 37c, N-[3-Chloro-4-(4-chloro-2-hydroxyphenoxy)benzyl]-2-(3-methyl-1,2-oxazol-5-yl)acetamide], the inhibition at 1 µM at TgENR came to 96%. In addition, in the data set with T. gondii tachyzoites (setting [8]), the MIC50 is above 10 µM. For the same compound, the “Effect on parasite burden in vivo” value in the data set on T. gondii (10 mg/kg) was “neither of those analogs reduced the parasite burden; also recorded: no effect”. In addition, in the data set on T. gondii, the “Effect on parasite burden compared to triclosan (Xenogen camera images)” value was “reduced effect” and the “Effect on parasite growth in vivo” value is recorded as “not evident”. In addition, in the data set on T. gondii (setting [9]), the “Effect on parasite burden in vivo” value is reported as “protected the mice by decreasing parasite burden; also recorded: effective in reducing parasite burden”. In addition, the “Toxicity in mice relative to triclosan (fold less toxic)” value in the data set “Toxicity in mice” is 10 fold.
